Data on one compound can be found in ChEMBL document CHEMBL5678815 (Clin Cancer Res, 2017).

The target in experiment [1] is Tyrosine-protein kinase Blk (Homo sapiens) (UniProt P51451). In words: Inhibition of human BLK assessed as remaining activity at 1 uM by ATP-competition binding assay relative to control. Put shortly: (§1)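 KINOMEscan ATP-site-dependent competition binding panel of 395 human kinases, with compound tested at 1 μM. Binding is reported as remaining signal relative to control.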

The target in experiment [2] is Calcium/calmodulin-dependent protein kinase type II subunit gamma (Homo sapiens) (UniProt Q13555). The experiment can be described thus: Inhibition of human CAMK2G assessed as remaining activity at 1 uM by ATP-competition binding assay relative to control. In outline:
as §1

Experiment [3] has as its target Calcium/calmodulin-dependent protein kinase type IV (Homo sapiens) (UniProt Q16566). The experiment can be described thus: Inhibition of human CAMK4 assessed as remaining activity at 1 uM by ATP-competition binding assay relative to control. Put shortly: as §1
The target of experiment [4] is Cyclin-dependent kinase 7 (Homo sapiens) (UniProt P50613). In words: Inhibition of human CDK7 assessed as remaining activity at 1 uM by ATP-competition binding assay relative to control. Put shortly:
as §1

In experiment [5] the target is Epidermal growth factor receptor (Homo sapiens) (UniProt P00533). The experiment can be described thus: Inhibition of human EGFR assessed as remaining activity at 1 uM by ATP-competition binding assay relative to control. In outline:
as §1

Experiment [6] deals with Dual specificity protein kinase CLK2 (Homo sapiens) (UniProt P49760). The experiment can be described thus: Inhibition of human CLK2 assessed as remaining activity at 1 uM by ATP-competition binding assay relative to control. Put shortly:
as §1

Experiment [7] has as its target Receptor tyrosine-protein kinase erbB-4 (Homo sapiens) (UniProt Q15303). The experiment can be described thus: Inhibition of human ERBB4 assessed as remaining activity at 1 uM by ATP-competition binding assay relative to control. Put shortly:
(§2)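 Single-point profiling at 1μM in an ATP-site-dependent competition binding assay across a panel of 395 human kinases, including mutant forms. The read-out is kinase binding signal in the presence of test agent, expressed as inhibition relative to the control signal. This screen assessed noncovalent binding interactions.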

Experiment [8] concerns Epidermal growth factor receptor (Homo sapiens), P00533 [L861Q]. The experiment can be described thus: Inhibition of human EGFR L861Q mutant assessed as remaining activity at 1 uM by ATP-competition binding assay relative to control. In outline: (§3)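 KINOMEscan ATP-site-dependent competition binding assay across a 395-kinase human panel including mutants; compound tested at 1μM; binding expressed relative to control signal.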

For experiment [9], the target named is Mitogen-activated protein kinase kinase kinase 4 (Homo sapiens) (UniProt Q9Y6R4). The experiment can be described thus: Inhibition of human MAP3K4 assessed as remaining activity at 1 uM by ATP-competition binding assay relative to control. Put shortly:
as §2

For experiment [10], the target named is Myosin light chain kinase (Homo sapiens) (UniProt Q32MK0). The experiment can be described thus: Inhibition of human MLCK assessed as remaining activity at 1 uM by ATP-competition binding assay relative to control. Put shortly:
as §2

The target of experiment [11] is Mitogen-activated protein kinase 14 (Homo sapiens) (UniProt Q16539). The experiment can be described thus: Inhibition of human P38alpha assessed as remaining activity at 1 uM by ATP-competition binding assay relative to control. In outline:
as §2

Experiment [12] has as its target Serine/threonine-protein kinase PAK 2 (Homo sapiens) (UniProt Q13177). In words: Inhibition of human PAK2 assessed as remaining activity at 1 uM by ATP-competition binding assay relative to control. In outline:
as §2

Experiment [13] deals with Serine/threonine-protein kinase pim-1 (Homo sapiens) (UniProt P11309). The experiment can be described thus: Inhibition of human PIM1 assessed as remaining activity at 1 uM by ATP-competition binding assay relative to control. In outline: as §2
Experiment [14] concerns the target RAF proto-oncogene serine/threonine-protein kinase (Homo sapiens) (UniProt P04049). In words: Inhibition of human RAF1 assessed as remaining activity at 1 uM by ATP-competition binding assay relative to control. In outline:
(§4)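 Single-concentration (1 μM) screen in an ATP-site-dependent competition binding assay (KINOMEscan, outsourced) covering 395 human kinases, mutants included. Non-covalent binding was read as the remaining signal relative to the control signal.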

Experiment [15] concerns the target cGMP-dependent protein kinase 2 (Homo sapiens) (UniProt Q13237). The experiment can be described thus: Inhibition of human PRKG2 assessed as remaining activity at 1 uM by ATP-competition binding assay relative to control. In outline:
as §4

Experiment [16] has as its target Tyrosine-protein kinase Tec (Homo sapiens) (UniProt P42680). In words: Inhibition of human TEC assessed as remaining activity at 1 uM by ATP-competition binding assay relative to control. Put shortly:
as §3

In experiment [17] the target is Mitogen-activated protein kinase kinase kinase 20 (Homo sapiens) (UniProt Q9NYL2). The experiment can be described thus: Inhibition of human ZAK assessed as remaining activity at 1 uM by ATP-competition binding assay relative to control. In outline: as §4
The subject of the next experiment is Splenocyte. In words: In vivo inhibition of BCR signaling in female […] mouse assessed as change in CD86 expression at 25 mg/kg, po administered and measured after stimulation with anti-IgM for 18 h by flow cytometry analysis. Type of experiment: functional, organism-based. Put shortly: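 Female C57BL/6 mice (5/group) received vehicle or 25 mg/kg drug by oral gavage at time zero, with spleens taken at time points from 3 to 24 h. Splenocytes were stimulated ex vivo with goat anti-mouse IgM at 10μg/mL for 18 h at 37°C in 5% CO2, then Fc-blocked and stained for CD19 plus CD69, CD86 or phospho-S6(S235/236), with 7-AAD to exclude dead cells. Read-out was flow cytometry on >5,000 gated CD19+ cells, compared with vehicle.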
For orientation: A flow cytometer gives signals particle by particle.

Experiment [18] in a line: Antitumor activity against human CLL mononuclear cells xenografted NSG mouse assessed as inhibition in the phosphorylation of ERK at 0.3 mg/ml preadministered with compound via drinking water and measured after 3 weeks by flow cytometry analysis relative to control. Conditions: CLL mononuclear cell, 504 h. Type of experiment: functional. In outline: (§5)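 Primary CLL patient mononuclear cells (1 × 10^8 per mouse) engrafted into NSG mice on day 0 after busulfan priming on day −1. Vehicle or drug was given in drinking water from day −1. Mice were killed 3 weeks after engraftment; spleens homogenized, filtered and RBC-lysed; whole blood collected. Six patients, 2–5 mice per patient; paired t-test per patient.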
(In general: Xenograft models place foreign cells or tissue in a host animal.)

Experiment [19] is described as follows: Antileukemic activity against human CLL mononuclear cells xenografted NSG mouse assessed as inhibition in cell proliferation measuring by Ki67 expression level at 0.3 to 0.16 mg/ml preadministered with compound via drinking water and measured after 3 weeks by flow cytometry analysis relative to control. Type of experiment: functional. The settings on record: dose 0.3-0.16 mg/ml, at 0.16 to 0.3 mg/mL. In outline:
as §5

SMILES strings stand for the structures. Active and inactive are the calls of the source. No cut-off for these calls is given here.

As a reminder, the inhibition in vivo is the change of the read-out against control, counted positive when it falls. With `CC#CC(=O)N1CCC[C@H]1c1nc(-c2ccc(C(=O)Nc3ccccn3)cc2)c2c(N)nccn12` [ACALABRUTINIB], the Activity in experiment [1] worked out at 61%; in [2], 84%; in experiment [3] it was 91%; in experiment [4] it was 74%; in [5], 75%; in experiment [6] it was 94%. The Activity in experiment [7] was 4.3%; in experiment [8], 84%; in [9], 86%; in experiment [10], 99%; in [11], 84%; in [12] it was 78%. The Activity in [13] worked out at 84%; in experiment [14], 77%; in experiment [15] it was 95%; in experiment [16], 6.4%; in [17] it was 84%. Further, in the experiment on Splenocyte, the result was Active. In experiment [18], the inhibition in vivo at 300 µg/mL stood at 79%. In addition, the “inhibition (INH)” value in experiment [19] was 50%.
